Assay outcomes deposited in PubChem by Sanford-Burnham Center for Chemical Genomics.
Rows were chosen to be rich in hits. Some 1.9% of all compounds tested hit in one or more screens of this group.
SUMO1-SIM PPI: modulators of SUMO1 protein-protein interactions, primary screen, biochemical, uHTS; Small ubiquitin-related modifier 1 (Homo sapiens), P63165; SUMO1 binding to a labelled peptide, TR-FRET, 1 h; inhibition, % at 20 µM; actives 0.33% (n = 360,000); in the data active = inhibition above about 37%
Scp-1 inhibitor: Scp-1 phosphatase inhibitors, primary screen, biochemical, colorimetric, uHTS. Recombinant Scp1, phosphopeptide, malachite green phosphate absorbance. inhibition, % at 20 µM. actives 0.88% (n = 340,000);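 active = inhibition above about 50% at 20 µM, limit read from the data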
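Test system – truncated SCP-1 phosphatase (76-261aa) · Reagent – Phosphorylated 17-residue peptide substrate · Incubation – 45 min room-temperature reaction, 5 min colour, 30 min stabiliser · Detection – colorimetric phosphate reagent with accelerator and stabiliser, absorbance at 630 nm · Measure – % inhibition at 20 µM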
STEP inh: STEP phosphatase inhibitors, primary screen, biochemical, fluorescence intensity, uHTS. Tyrosine-protein phosphatase non-receptor type 5 (Homo sapiens), P54829. recombinant STEP, OMFP fluorogenic substrate. inhibition, % at 20 µM. actives 0.25% (n = 360,000). AID 588621, 2011;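 active = inhibition at 20 µM, scaled per plate between control wells, above about 37%, limit read from the data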
Target sequence (P54829 whole entry, looked up): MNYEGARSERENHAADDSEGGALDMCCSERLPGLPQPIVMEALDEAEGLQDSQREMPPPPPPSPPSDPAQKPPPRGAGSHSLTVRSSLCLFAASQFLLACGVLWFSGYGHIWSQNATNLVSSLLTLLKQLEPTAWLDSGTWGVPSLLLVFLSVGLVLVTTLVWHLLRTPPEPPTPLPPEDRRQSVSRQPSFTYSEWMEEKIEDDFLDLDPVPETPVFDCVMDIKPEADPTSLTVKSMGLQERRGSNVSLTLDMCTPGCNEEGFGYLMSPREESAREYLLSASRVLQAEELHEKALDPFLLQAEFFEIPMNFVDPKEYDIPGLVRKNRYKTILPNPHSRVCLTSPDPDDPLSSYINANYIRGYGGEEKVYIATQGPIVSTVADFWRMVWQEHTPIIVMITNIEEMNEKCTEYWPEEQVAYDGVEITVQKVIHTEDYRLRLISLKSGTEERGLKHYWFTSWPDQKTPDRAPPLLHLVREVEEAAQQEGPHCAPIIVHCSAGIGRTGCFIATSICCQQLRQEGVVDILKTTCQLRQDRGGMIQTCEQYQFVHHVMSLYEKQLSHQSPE
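Material: STEP (striatal-enriched tyrosine phosphatase) enzyme, cell-free | Medium: 50 mM Bis-Tris pH 6.0 with 2.5 mM DTT and 0.005% Tween 20 | Read-out: Percent inhibition scaled to no-enzyme and uninhibited-enzyme controls, plate-pattern corrected | Signal: Fluorescence read at 480 nm ex / 540 nm em | Times: 20 min reaction, room temperature, in the dark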
LMPTP inh: LMPTP phosphatase inhibitors, primary screen, biochemical, fluorescence intensity, uHTS; inhibition, % at 20 µM; AID 651560, 2012; Low molecular weight phosphotyrosine protein phosphatase (Homo sapiens), P24666; recombinant LMPTP-A, OMFP fluorogenic substrate; actives 0.22% (n = 360,000);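 active = compounds that cut the enzyme signal by at least half of the control window in the single-dose screen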
Target sequence (P24666 whole entry, looked up): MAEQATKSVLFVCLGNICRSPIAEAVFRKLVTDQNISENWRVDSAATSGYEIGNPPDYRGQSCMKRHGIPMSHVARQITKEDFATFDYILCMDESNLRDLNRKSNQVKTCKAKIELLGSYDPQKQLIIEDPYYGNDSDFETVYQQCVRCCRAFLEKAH
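test system = LMPTP-A | amount = 0.625 nM LMPTP-A final | reagent = fluorogenic phosphatase substrate OMFP at 400 µM final | incubation = 50 min at room temperature | benchmarks = no-enzyme low control, uninhibited high control | medium = Bis-Tris pH 6.0, DTT, detergent | signal = fluorescence intensity of OMFP turnover product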
FAS-TE inh: FAS thioesterase domain inhibitors, primary screen, biochemical, fluorescence intensity, uHTS; actives 0.67% (n = 360,000); inhibition, % at 15 µM; Fatty acid synthase (Homo sapiens), P49327; recombinant FAS-TE, OMFH fluorogenic substrate, fluorescence endpoint;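 active = compounds whose normalised, plate-corrected inhibition of enzyme fluorescence in the single-dose primary screen is 50% or more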
Scp-1 conf: Scp-1 phosphatase inhibitors, retest, confirmation, biochemical, colorimetric, single concentration. shares compounds with Scp-1 inhibitor. recombinant SCP-1 catalytic domain, phosphate release, malachite green absorbance. inhibition, % at 20 µM. actives 61% (n = 2,500)
Scp-1 MG ctr: colorimetric readout interference by compounds, confirmation, artefact control for Scp-1 inhibitor project, biochemical, single concentration. shares compounds with Scp-1 inhibitor. Colorimetric interference counterscreen, malachite green absorbance 630 nm. apparent inhibition (interference), % at 20 µM. 2,500 tested, under 10 active;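 note: compounds added after enzyme reaction finished so only phosphate colour detection is probed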
Scp1 DSF: Scp-1 binding by thermal shift, confirmation, orthogonal assay for Scp-1 inhibitor project, biophysical, differential scanning fluorimetry; actives 25% (n = 1,500); Recombinant SCP1, Sypro Orange thermal shift Tm; shares compounds with Scp-1 inhibitor; AID 540329, 2011; thermal shift relative to vanadate control, % at 40 µM;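 active = substances whose mean melting-temperature shift, as a percentage of the reference inhibitor's shift, reaches about 5.3%, limit read from the data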
Each line names hits and unclear results; the compound was inactive in the other large screens (follow-up assays come after a bar, where shown); ! = repeats disagree.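 Rule for the calls, unless noted: active = inhibition of at least 30% at 20 µM; inactive = the rest.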

Oc1ccc(C[C@H]2CNC(=S)N2CC2CCCN2C[C@H](Cc2ccccc2)N2C[C@H](Cc3ccc(O)cc3)N(CC3CCCCC3)C2=S)cc1 (some centres not stated)	none (no result: Scp-1 inhibitor)
O=C(Nc1cccc(C(F)(F)F)c1)c1ccc2sc([C@H]3C[C@H](O)[C@@H](CO)O3)nc2c1	none (no result: Scp-1 inhibitor)
C/C(N)=C(/C#N)C(=O)CSc1nnc(NC(C)C)s1	Scp-1 inhibitor 91 | Scp-1 conf 64 | Scp-1 MG ctr inactive | Scp1 DSF inactive
CC(C)(O)CCCC(C)(O)c1ccc(C(=O)O)cc1O (configuration not stated)	Scp-1 inhibitor 61 | Scp-1 conf 52 | Scp-1 MG ctr inactive | Scp1 DSF 6.1
COc1cccc(C(C)(O)c2nc(-c3ccoc3)cs2)c1 (configuration not stated)	none (no result: Scp-1 inhibitor)
COc1cc(/C=C/c2cc[n+](C)cc2)ccc1OCC(=O)Nc1ccccc1	Scp-1 inhibitor 77.3 | Scp-1 conf 89.0 | Scp-1 MG ctr inactive | Scp1 DSF inactive
O=C(Nc1cccc(S(=O)(=O)NC2=NCCCCC2)c1)C1COc2ccccc2O1 (configuration not stated)	Scp-1 inhibitor 50 | Scp-1 conf 65 | Scp-1 MG ctr inactive | Scp1 DSF inactive
Cc1ccc(S(=O)(=O)/N=C(/Sc2ccccc2C(=O)O)c2ccccc2)cc1	none
O=c1/c(=C/c2ccc(O)c([N+](=O)[O-])c2)sc2nc3ccccc3n12	Scp-1 inhibitor 81.5, STEP inh 89.9, LMPTP inh 92.0 | Scp-1 conf 81.6 | Scp-1 MG ctr inactive | Scp1 DSF 9.9
O=C(NC1CCN(Cc2ccccc2)CC1)c1ccc2c(c1)[nH]c(=O)n2Cc1ccc(F)cc1	none
O=C(Nc1ccc(-c2nc3ccccc3s2)c(O)c1)C1=COCCO1	Scp-1 inhibitor 98, LMPTP inh 53 | Scp-1 conf 71 | Scp-1 MG ctr inactive | Scp1 DSF 9.9
Cc1ccc2nc(-c3ccc(N4C(=NC(=O)CCC(=O)O)SC5CS(=O)(=O)CC54)cc3)sc2c1 (configuration not stated)	Scp-1 inhibitor 51.3 | Scp-1 conf 55.3 | Scp-1 MG ctr inactive | Scp1 DSF inactive
O=[N+]([O-])c1ccc(Cl)c(-c2ccc(/C=N/n3cnnc3)o2)c1	Scp-1 inhibitor 62.2 | Scp-1 conf 52.2 | Scp-1 MG ctr inactive | Scp1 DSF inactive
O=C(COC(=O)/C=C/c1cccc(Cl)c1)Nc1ccc2[nH]c(=O)[nH]c2c1	none
Cc1[nH]c2ccc(C(=O)O)cc2c1C	none
NC(COCc1ccccc1)c1csc(Nc2ccc(C(=O)NCCO)cc2)n1 (configuration not stated)	none (no result: Scp-1 inhibitor)
Cc1ccc(C)c(S(=O)(=O)/N=C2\C=C(NS(=O)(=O)c3ccccc3)C(=O)c3ccccc32)c1	none
C[N+]1(CC(O)COCC2COc3ccccc3O2)CCOCC1 (configuration not stated)	Scp-1 inhibitor 105.5
Cc1c(Cl)c(C(F)F)nn1CC(=O)NC1C(=O)N2C(C(=O)O)=C(CSc3nnnn3C)CSC12 (configuration not stated)	Scp-1 inhibitor 67.8 | Scp-1 conf 56.2 | Scp-1 MG ctr inactive | Scp1 DSF inactive
CC(=O)Nc1cccc(-c2ccnc3c2CC(C(=O)Nc2ccc(Cl)cc2)O3)c1 (configuration not stated)	none (no result: Scp-1 inhibitor)
CN(C)c1nc(N)nc(/C(C#N)=C/C2CC3C=CC2C3)n1 (configuration not stated)	LMPTP inh 67
CC(NC(=O)CCNS(=O)(=O)c1ccccc1)c1ccccc1 (configuration not stated)	Scp-1 inhibitor 51 | Scp-1 conf inactive | Scp-1 MG ctr inactive
CNS(=O)(=O)c1cccc(C(=O)OCC(=O)c2c(N)n(Cc3ccccc3)c(=O)n(C)c2=O)c1	none
Cc1ccc(S(=O)(=O)Nc2csc(C)c2C(=O)O)cc1	Scp-1 inhibitor 60.8 (no result: SUMO1-SIM PPI, STEP inh, LMPTP inh, FAS-TE inh) | Scp-1 conf 58.5 | Scp-1 MG ctr inactive | Scp1 DSF 15.3
O=C(Oc1nsnc1N1CCOCC1)N(c1ccccc1)c1ccccc1	none
Cc1ccc(C)c(OCCC(=O)OCC(=O)Nc2ccc(Cl)cn2)c1	none
COc1ccc(NC(=O)c2cc3ccccc3cc2OC)cc1	none
COc1ccc([C@H]2C[C@H](O)[C@@H](n3cc(COC(=O)c4ccccc4)nn3)CN2CC2CCCCC2)cc1	none (no result: Scp-1 inhibitor)
O=C(O)c1cc(N2C(=O)C=CC2=O)cc(N2C(=O)C=CC2=O)c1	SUMO1-SIM PPI 49.6, Scp-1 inhibitor 81.8 | Scp-1 conf 49.7 | Scp-1 MG ctr inactive | Scp1 DSF inactive
CCC1N=C(SC)NC(C)=C1C(=O)c1ccccc1 (configuration not stated)	Scp-1 inhibitor 96 | Scp-1 conf inactive | Scp-1 MG ctr inactive
COc1ccc(CCC(=O)O)c(O)c1	Scp-1 inhibitor 52.6 | Scp-1 conf 45.6 | Scp-1 MG ctr inactive | Scp1 DSF inactive
CCCOc1ccc(C(=O)NC(=S)N2CCN(c3cc4c(cc3F)c(=O)c(C(=O)O)cn4CC)CC2)cc1	none
COc1cc2ccccc2cc1C(=O)NC(=S)Nc1ccc(C(=O)O)cc1	Scp-1 inhibitor 61 | Scp-1 conf 52 | Scp-1 MG ctr inactive | Scp1 DSF inactive
O=C(O)c1cccc(-n2cccc2/C=C2/NC(=O)N(c3cccc(Cl)c3)C2=O)c1	Scp-1 inhibitor 85 | Scp-1 conf 64 | Scp-1 MG ctr inactive | Scp1 DSF inactive
CCCc1c(C(=O)N/N=C/C=C/c2ccccc2)nnn1-c1nonc1N	none (no result: Scp-1 inhibitor)
Cc1ccc(C(=O)c2sc(Nc3ccccc3)c(C#N)c2N)cc1	none
O=C(NC(=S)Nc1cccc(S(=O)(=O)NC2=NCCC2)c1)c1cc(-c2ccco2)nc2ccccc12	none
Cc1ccccc1NC(=O)CN1C(=O)N/C(=C\c2ccccc2OCc2ccc(C(=O)O)cc2)C1=O	Scp-1 inhibitor 103 | Scp-1 conf 83 | Scp-1 MG ctr inactive | Scp1 DSF inactive
Cc1ccc(C(CNS(=O)(=O)c2ccc(Cl)cc2)N2CCN(C)CC2)cc1 (configuration not stated)	none
COc1ccc(C(=O)NCC(=O)Nc2ccc(-c3ccccc3)cc2)cc1	Scp-1 inhibitor 94.9 | Scp-1 conf 84.0 | Scp-1 MG ctr inactive | Scp1 DSF inactive
NC1=NC(=O)C(CC(=O)NCc2ccccc2)S1 (configuration not stated)	none | Scp-1 conf inactive | Scp-1 MG ctr inactive
O=C(Nc1ccc2oc(-c3ccncc3)nc2c1)c1ccco1	none
COC(=O)[C@@]12C[C@@H](CC(=O)NCCC(C)C)C(=O)N(CCc3ccc(OC)c(OC)c3)C1=CCC(C)(C)C2	none (no result: Scp-1 inhibitor, STEP inh, FAS-TE inh)
